Laboratory results from ChEMBL document CHEMBL1154933, “2-Aminothiadiazole inhibitors of AKT1 as potential cancer therapeutics” (Bioorg Med Chem Lett, 2010).
The source made the active and inactive calls. The rule behind the calls is not given here.

system: not listed separately; test: Cmax in Sprague-Dawley rat at 10 mg/kg, po; type: ADME, organism-based; parameters: dose 10 mg/kg, route oral; details: in vivo
Procedure, shortened: (§1)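 Male Sprague-Dawley rats, n = 3, dosed orally at 10 mg/kg in 25% PEG 400/[…]. Cmax was taken from the oral exposure. Bioavailability was derived against the separate iv arm, which was 2 mg/kg in 100% DMSO.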

| Compound | Cmax [ng/mL] |
| --- | --- |
| N[C@H](CNc1nnc(-c2ccc3cnccc3c2)s1)Cc1ccc(C(F)(F)F)cc1 | 430 |

target: T1, RAC-alpha serine/threonine-protein kinase (Homo sapiens, UniProt P31749); test: Inhibition of human AKT1 in human U87MG cells assessed as PRAS40 phosphorylation after 1 hr by ELISA; type: cell-based, U-87MG ATCC; details: not given
Procedure, shortened: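 U87MG cells in 5% FBS medium were incubated with threefold serial dilutions of inhibitor for 1 h at 37 °C, then lysed. Phospho-PRAS40 (Thr246) was quantified by ELISA and normalized to total PRAS40. Mean ± SD where n ≥ 3.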

T1 sequence (P31749 whole entry): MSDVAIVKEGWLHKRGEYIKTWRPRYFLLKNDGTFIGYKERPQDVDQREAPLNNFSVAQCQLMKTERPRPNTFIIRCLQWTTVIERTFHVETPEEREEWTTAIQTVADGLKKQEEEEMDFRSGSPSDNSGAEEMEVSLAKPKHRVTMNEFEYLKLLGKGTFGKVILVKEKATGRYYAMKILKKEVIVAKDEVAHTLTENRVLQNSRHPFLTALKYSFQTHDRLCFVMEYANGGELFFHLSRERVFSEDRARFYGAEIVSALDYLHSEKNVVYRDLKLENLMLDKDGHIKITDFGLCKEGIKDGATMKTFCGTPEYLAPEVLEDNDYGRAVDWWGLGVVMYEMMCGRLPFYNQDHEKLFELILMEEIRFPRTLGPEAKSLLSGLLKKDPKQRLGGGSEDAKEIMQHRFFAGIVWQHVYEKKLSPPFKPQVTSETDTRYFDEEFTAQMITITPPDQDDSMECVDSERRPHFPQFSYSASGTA

| Compound | IC50 [nM] |
| --- | --- |
| N[C@H](CNc1nnc(-c2ccc3cnccc3c2)s1)Cc1ccc(C(F)(F)F)cc1 | 247 |
| N[C@H](CNc1nnc(-c2ccc3[nH]ncc3c2)s1)Cc1ccc(C(F)(F)F)cc1 | 444 |
| Cc1n[nH]c2ccc(-c3nnc(NC[C@@H](N)Cc4ccc(C(F)(F)F)cc4)s3)cc12 | 357 |

system: not listed separately; test: Volume of distribution at steady state in Sprague-Dawley rat at 2 mg/kg, iv; type: ADME, organism-based; parameters: dose 2 mg/kg, route intravenous; details: in vivo, read-out: Vdss
Procedure, shortened: (§2)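 Male Sprague-Dawley rats, n = 3, given a single iv dose in 100% DMSO, at 1 mg/kg or 2 mg/kg depending on compound. Clearance, half-life and steady-state volume of distribution were taken from plasma exposure after the iv dose.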

| Compound | Vd [L/kg] |
| --- | --- |
| N[C@H](CNc1nnc(-c2ccc3cnccc3c2)s1)Cc1ccc(C(F)(F)F)cc1 | 3.8 |

target: T1, RAC-alpha serine/threonine-protein kinase; test: Inhibition of AKT1 after 10 mins by [gamma33]ATP assay; details: not given

| Compound | IC50 [nM] |
| --- | --- |
| N[C@H](CNc1nnc(-c2ccc3[nH]ncc3c2)s1)Cc1ccc(F)cc1 | 368 |
| N[C@H](CNc1nnc(-c2ccc3cnccc3c2)s1)Cc1ccc(C(F)(F)F)cc1 | 3 |
| N[C@H](CNc1nnc(-c2ccc3[nH]ncc3c2)s1)Cc1ccc(Cl)cc1Cl | 40 |
| N[C@H](CNc1nnc(-c2ccc3[nH]nc(-c4ccccc4)c3c2)s1)Cc1cccc(C(F)(F)F)c1 | 413 |
| Cc1cc2cc(-c3nnc(NC[C@@H](N)Cc4ccc(C(F)(F)F)cc4)s3)ccc2cn1 | 280 |
| Cc1n[nH]c2ccc(-c3nnc(NC[C@@H](N)Cc4cccc(Cl)c4)s3)cc12 | 19 |
| N[C@H](CNc1nnc(-c2ccc3[nH]nc(C4CC4)c3c2)s1)Cc1ccc(C(F)(F)F)cc1 | 181 |
| Cc1n[nH]c2ccc(-c3nnc(NC[C@H](N)Cc4ccccc4)s3)cc12 | > 2200 |
| N[C@H](CNc1nnc(-c2ccc3[nH]ncc3c2)s1)Cc1ccc(C(F)(F)F)cc1 | 6 |
| Cc1n[nH]c2ccc(-c3nnc(NC[C@@H](N)Cc4ccc(Cl)cc4)s3)cc12 | 8.9 |
| Cc1n[nH]c2ccc(-c3nnc(NC[C@@H](N)Cc4ccc(C(F)(F)F)cc4)s3)cc12 | 5.5 |

system: not listed separately; test: Half life in Sprague-Dawley rat at 2 mg/kg, iv; type: ADME, organism-based; parameters: dose 2 mg/kg, route intravenous; details: in vivo; procedure, shortened: as §2

| Compound | half-life [h] |
| --- | --- |
| N[C@H](CNc1nnc(-c2ccc3cnccc3c2)s1)Cc1ccc(C(F)(F)F)cc1 | 3.8 |

system: not listed separately; test: Selectivity ratio of IC50 for CDK2 to IC50 for AKT1; details: not given

| Compound | Ratio IC50 |
| --- | --- |
| N[C@H](CNc1nnc(-c2ccc3cnccc3c2)s1)Cc1ccc(C(F)(F)F)cc1 | 20 |
| N[C@H](CNc1nnc(-c2ccc3[nH]ncc3c2)s1)Cc1ccc(Cl)cc1Cl | 8 |
| N[C@H](CNc1nnc(-c2ccc3[nH]ncc3c2)s1)Cc1ccc(C(F)(F)F)cc1 | 4 |

target: T1, RAC-alpha serine/threonine-protein kinase; test: Inhibition of human AKT1 in human MDA-MB-468 cells assessed as phosphorylation-mediated nuclear translocation of GFP-tagged FKHRL1 by fluorescence microscopy; type: cell-based; details: not given
Procedure, shortened: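 MDA-MB-468 cells stably expressing GFP-tagged FKHRL1 were treated with threefold serial dilutions of compound. Nuclear translocation of the fusion protein was scored by fluorescence microscopy. Mean ± SD where n ≥ 3, some values from a single run.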

| Compound | IC50 [nM] |
| --- | --- |
| N[C@H](CNc1nnc(-c2ccc3cnccc3c2)s1)Cc1ccc(C(F)(F)F)cc1 | 695 |
| N[C@H](CNc1nnc(-c2ccc3[nH]ncc3c2)s1)Cc1ccc(C(F)(F)F)cc1 | 154 |
| Cc1n[nH]c2ccc(-c3nnc(NC[C@@H](N)Cc4ccc(C(F)(F)F)cc4)s3)cc12 | 333 |

system: not listed separately; test: Volume of distribution at steady state in Sprague-Dawley rat at 1 mg/kg, iv; type: ADME, organism-based; parameters: dose 1 mg/kg, route intravenous; details: in vivo, read-out: Vdss; procedure, shortened: as §2

| Compound | Vd [L/kg] |
| --- | --- |
| N[C@H](CNc1nnc(-c2ccc3[nH]ncc3c2)s1)Cc1ccc(C(F)(F)F)cc1 | 13.3 |
| Cc1n[nH]c2ccc(-c3nnc(NC[C@@H](N)Cc4ccc(C(F)(F)F)cc4)s3)cc12 | 13.7 |

system: not listed separately; test: Oral bioavailability in Sprague-Dawley rat at 10 mg/kg; type: ADME, organism-based; details: in vivo; procedure, shortened: as §1

| Compound | bioavailability [%] |
| --- | --- |
| N[C@H](CNc1nnc(-c2ccc3cnccc3c2)s1)Cc1ccc(C(F)(F)F)cc1 | 20 |

system: Mus musculus; test: Inhibition of HGF-stimulated AKT signaling pathway in BALB/c mouse liver assessed as reduction in phosphorylated FKHRL1 level at 30 mg/kg, ip dosed up to 6 hrs before HGF challenge and measured after 5 mins by Western blot analysis; type: functional, organism-based; parameters: dose 30 mg/kg; details: not given

| Compound | inhibition |
| --- | --- |
| N[C@H](CNc1nnc(-c2ccc3cnccc3c2)s1)Cc1ccc(C(F)(F)F)cc1 | Active |

system: not listed separately; test: Clearance in Sprague-Dawley rat at 1 mg/kg, iv; type: ADME, organism-based; parameters: dose 1 mg/kg, route intravenous; details: in vivo; procedure, shortened: as §2

| Compound | clearance [mL/min/kg] |
| --- | --- |
| N[C@H](CNc1nnc(-c2ccc3[nH]ncc3c2)s1)Cc1ccc(C(F)(F)F)cc1 | 81.7 |
| Cc1n[nH]c2ccc(-c3nnc(NC[C@@H](N)Cc4ccc(C(F)(F)F)cc4)s3)cc12 | 46.7 |

system: not listed separately; test: Cytotoxicity against human U87MG cells after 3 days by alamar blue staining; type: functional, cell-based, U-87MG ATCC; details: U-87 MG, 72 h
Procedure, shortened: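 U-87 glioblastoma cells seeded at 6000 cells/well and exposed to compound over a concentration series for 3 days. Viability read by alamarBlue staining, run in triplicate, and EC50 derived.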

| Compound | EC50 [nM] |
| --- | --- |
| N[C@H](CNc1nnc(-c2ccc3cnccc3c2)s1)Cc1ccc(C(F)(F)F)cc1 | 380 |

target: Cyclin-dependent kinase 2 (Homo sapiens, UniProt P24941); test: Inhibition of CDK2; details: not given

| Compound | IC50 [nM] |
| --- | --- |
| N[C@H](CNc1nnc(-c2ccc3[nH]ncc3c2)s1)Cc1ccc(F)cc1 | 74 |
| N[C@H](CNc1nnc(-c2ccc3cnccc3c2)s1)Cc1ccc(C(F)(F)F)cc1 | 53 |
| N[C@H](CNc1nnc(-c2ccc3[nH]ncc3c2)s1)Cc1ccc(Cl)cc1Cl | 323 |
| N[C@H](CNc1nnc(-c2ccc3[nH]nc(-c4ccccc4)c3c2)s1)Cc1cccc(C(F)(F)F)c1 | 79 |
| Cc1cc2cc(-c3nnc(NC[C@@H](N)Cc4ccc(C(F)(F)F)cc4)s3)ccc2cn1 | 607 |
| Cc1n[nH]c2ccc(-c3nnc(NC[C@@H](N)Cc4cccc(Cl)c4)s3)cc12 | 17 |
| N[C@H](CNc1nnc(-c2ccc3[nH]nc(C4CC4)c3c2)s1)Cc1ccc(C(F)(F)F)cc1 | 135 |
| N[C@H](CNc1nnc(-c2ccc3[nH]ncc3c2)s1)Cc1ccc(C(F)(F)F)cc1 | 24 |
| Cc1n[nH]c2ccc(-c3nnc(NC[C@@H](N)Cc4ccc(Cl)cc4)s3)cc12 | 72 |
| Cc1n[nH]c2ccc(-c3nnc(NC[C@@H](N)Cc4ccc(C(F)(F)F)cc4)s3)cc12 | 17 |

system: not listed separately; test: Half life in Sprague-Dawley rat at 1 mg/kg, iv; type: ADME, organism-based; parameters: dose 1 mg/kg, route intravenous; details: in vivo; procedure, shortened: as §2

| Compound | half-life [h] |
| --- | --- |
| N[C@H](CNc1nnc(-c2ccc3[nH]ncc3c2)s1)Cc1ccc(C(F)(F)F)cc1 | 2.5 |
| Cc1n[nH]c2ccc(-c3nnc(NC[C@@H](N)Cc4ccc(C(F)(F)F)cc4)s3)cc12 | 4.1 |

system: not listed separately; test: Inhibition of PKA; details: not given

| Compound | IC50 [nM] |
| --- | --- |
| N[C@H](CNc1nnc(-c2ccc3[nH]ncc3c2)s1)Cc1ccc(F)cc1 | 373 |
| N[C@H](CNc1nnc(-c2ccc3cnccc3c2)s1)Cc1ccc(C(F)(F)F)cc1 | 8 |
| N[C@H](CNc1nnc(-c2ccc3[nH]ncc3c2)s1)Cc1ccc(Cl)cc1Cl | 158 |
| N[C@H](CNc1nnc(-c2ccc3[nH]nc(-c4ccccc4)c3c2)s1)Cc1cccc(C(F)(F)F)c1 | 368 |
| Cc1cc2cc(-c3nnc(NC[C@@H](N)Cc4ccc(C(F)(F)F)cc4)s3)ccc2cn1 | 274 |
| Cc1n[nH]c2ccc(-c3nnc(NC[C@@H](N)Cc4cccc(Cl)c4)s3)cc12 | 15 |
| N[C@H](CNc1nnc(-c2ccc3[nH]nc(C4CC4)c3c2)s1)Cc1ccc(C(F)(F)F)cc1 | 237 |
| N[C@H](CNc1nnc(-c2ccc3[nH]ncc3c2)s1)Cc1ccc(C(F)(F)F)cc1 | 108 |
| Cc1n[nH]c2ccc(-c3nnc(NC[C@@H](N)Cc4ccc(Cl)cc4)s3)cc12 | 11 |
| Cc1n[nH]c2ccc(-c3nnc(NC[C@@H](N)Cc4ccc(C(F)(F)F)cc4)s3)cc12 | 13 |

target: T2, Serine/threonine-protein kinase Sgk1 (Homo sapiens, UniProt O00141); test: Inhibition of SGK1; details: not given
T2 sequence (O00141 whole entry): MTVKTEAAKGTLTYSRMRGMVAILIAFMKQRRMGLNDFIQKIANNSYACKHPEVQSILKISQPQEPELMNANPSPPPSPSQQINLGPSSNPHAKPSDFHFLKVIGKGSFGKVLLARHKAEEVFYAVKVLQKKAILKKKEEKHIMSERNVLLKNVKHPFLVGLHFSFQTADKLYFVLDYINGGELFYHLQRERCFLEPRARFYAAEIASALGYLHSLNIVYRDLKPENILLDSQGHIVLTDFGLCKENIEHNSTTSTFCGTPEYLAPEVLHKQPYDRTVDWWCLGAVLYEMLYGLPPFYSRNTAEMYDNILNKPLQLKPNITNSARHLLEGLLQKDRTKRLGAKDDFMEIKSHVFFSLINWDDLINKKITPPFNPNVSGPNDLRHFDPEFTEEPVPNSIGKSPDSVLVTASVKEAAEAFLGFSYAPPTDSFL

| Compound | IC50 [nM] |
| --- | --- |
| N[C@H](CNc1nnc(-c2ccc3cnccc3c2)s1)Cc1ccc(C(F)(F)F)cc1 | 2200 |

system: not listed separately; test: Clearance in Sprague-Dawley rat at 2 mg/kg, iv; type: ADME, organism-based; parameters: dose 2 mg/kg, route intravenous; details: in vivo; procedure, shortened: as §2

| Compound | clearance [mL/min/kg] |
| --- | --- |
| N[C@H](CNc1nnc(-c2ccc3cnccc3c2)s1)Cc1ccc(C(F)(F)F)cc1 | 25 |

system: Mus musculus; test: Inhibition of HGF-stimulated AKT signaling pathway in BALB/c mouse liver assessed as reduction in phosphorylated FKHRL1 level ip dosed 1 hr before HGF challenge and measured after 5 mins by Western blot analysis; type: functional, organism-based; details: not given

| Compound | inhibition |
| --- | --- |
| N[C@H](CNc1nnc(-c2ccc3cnccc3c2)s1)Cc1ccc(C(F)(F)F)cc1 | Dose-dependent effect |
